For one assay, the system named is HeLa. In words: Cytotoxicity against human HeLa cells after 48 hrs by CCK8 assay. Format: functional, cell-based. The method in brief:
(§1)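 IC50 values are reported in micromolar. Adriamycin, etoposide and camptothecin served as positive controls.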
Background: Tetrazolium dyes change colour on reduction, which living cells bring about.

The nature of assay [1]: Cytotoxicity against human DU145 cells after 48 hrs by CCK8 assay. To be noted: DU-145, 48 h.
Assay [2] can be described thus: Cytotoxicity against human HCT15 cells after 48 hrs by CCK8 assay. Format: functional, cell-based. To be noted: HCT-15, 48 h. The method in brief: as §1

Structures can show the parent of a compound that is named as a salt.

Usually IC50 stands for the point on the concentration scale where inhibition reaches its midpoint. A high value points to weaker potency in that assay. In the case of `CC[C@@]1(O)C(=O)OCc2c1cc1n(c2=O)Cc2cc3ccccc3nc2-1` [CAMPTOTHECIN], the IC50 stood at 0.18 µM with HeLa, 0.02 µM in assay [1] and 2.82 µM in assay [2].
`COc1cccc2c1C(=O)c1c(O)c3c(c(O)c1C2=O)C[C@@](O)(C(=O)CO)C[C@@H]3O[C@H]1C[C@H](N)[C@H](O)[C@H](C)O1` [DOXORUBICIN HYDROCHLORIDE]: inhibition in assay [2] was half-maximal at 1.23 µM (IC50).
With `COc1cc([C@@H]2c3cc4c(cc3[C@@H](O[C@@H]3O[C@@H]5CO[C@@H](C)O[C@H]5[C@H](O)[C@H]3O)[C@H]3COC(=O)[C@H]23)OCO4)cc(OC)c1O` [ETOPOSIDE], the concentration for half-maximal inhibition (IC50) is 2.09 µM in assay [1] and 18.9 µM in assay [2].

The values are drawn from ChEMBL document CHEMBL3779827, “A new series of 2-phenol-4-aryl-6-chlorophenyl pyridine derivatives as dual topoisomerase I/II inhibitors: Synthesis, biological evaluation and 3D-QSAR study” (Eur J Med Chem, 2016).
